Source: EPA's CvTdb concentration-time database

Assays:
Hamster = experiment: concentration in plasma after dosing; conditions: dosed: 2,4-Dichlorophenoxyacetic acid, 8.0 mg/kg, iv, Male, Syrian Golden
How it was run: (§1)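 Points were largely digitised from plot screenshots with WebPlotDigitizer or otherwise copied from tables, and they remain in the units each source reported. They come from published in vivo toxicokinetic studies and two structured collections. Sampling and analytical methods follow each source and were often not reported.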

Rat [1] = experiment: concentration in plasma after dosing; conditions: dosed: 2,4-Dichlorophenoxyacetic acid, 7.0 mg/kg, oral, Male, Sprague-Dawley
Rat [2] = experiment: concentration in plasma after dosing; conditions: 0.25 h; dosed: 2-Hydroxy-4-methoxybenzophenone; 500 mg/kg; oral; Male; F344
Rat [3] = experiment: concentration in plasma after dosing; conditions: dosed: 2-Hydroxy-4-methoxybenzophenone, 100 mg/kg, oral, Female, F344
Mouse [4] = experiment: concentration in plasma after dosing; conditions: 10 min; dosed: 2-Hydroxy-4-methoxybenzophenone; 50 mg/kg; iv; Male; B6C3F1
Rat [5] = experiment: concentration in plasma after dosing; conditions: dosed: 2-Hydroxy-4-methoxybenzophenone, 250 mg/kg, oral, Male, F344
Rat [6] = experiment: concentration in plasma after dosing; conditions: dosed: 2-Hydroxy-4-methoxybenzophenone, 500 mg/kg, oral, Male, F344
Mouse [7] = experiment: concentration in plasma after dosing; conditions: 3 h; dosed: 2-Hydroxy-4-methoxybenzophenone; 50 mg/kg; iv; Female; B6C3F1
Mouse [8] = experiment: concentration in plasma after dosing; conditions: 10 min; dosed: 2-Hydroxy-4-methoxybenzophenone; 500 mg/kg; oral; Male; B6C3F1
Rat [9] = experiment: concentration in plasma after dosing; conditions: dosed: Methyleugenol, 37 mg/kg, iv, Male, F344
Rat [10] = experiment: concentration in plasma after dosing; conditions: dosed: Methyleugenol, 37 mg/kg, oral, Female, F344/N
Rat [11] = experiment: concentration in plasma after dosing; conditions: dosed: Methyleugenol, 37 mg/kg, iv, Female, F344
Rat [12] = experiment: concentration in liver after dosing; conditions: 1200 h; dosed: Perfluorohexane-1-sulphonic acid – potassium salt; 16 mg/kg; oral; Male; Harlan Sprague Dawley
Rat [13] = experiment: concentration in brain after dosing; conditions: 24 h; dosed: Perfluorohexane-1-sulphonic acid – potassium salt; 16 mg/kg; oral; Female; Harlan Sprague Dawley
Rat [14] = experiment: concentration in kidney after dosing; conditions: 192 h; dosed: Perfluorohexane-1-sulphonic acid – potassium salt; 16 mg/kg; oral; Female; Harlan Sprague Dawley
Rat [15] = experiment: concentration in kidney after dosing; conditions: 192 h; dosed: Perfluorohexane-1-sulphonic acid – potassium salt; 16 mg/kg; oral; Female; F344
Rat [16] = experiment: concentration in plasma after dosing; conditions: 12 h; dosed: Primidone; 130 mg/kg; oral; Male; Harlan Sprague Dawley
Rat [17] = experiment: concentration in plasma after dosing; conditions: 0.5 h; dosed: Primidone; 80 mg/kg; oral; Female; Harlan Sprague-Dawley
Rat [18] = experiment: concentration in plasma after dosing; conditions: 6 h; dosed: Primidone; 130 mg/kg; oral; Female; F344
Rat [19] = experiment: concentration in plasma after dosing; conditions: 40 h; dosed: Pyridine; 100 mg/kg; oral; Male; F344
Rat [20] = experiment: concentration in plasma after dosing; conditions: 10 min; dosed: Pyridine; 10 mg/kg; oral; Male; F344
Rat [21] = experiment: concentration in plasma after dosing; conditions: 10 min; dosed: Pyridine; 10 mg/kg; oral; Male; F344; remark: listed apart in the source
Rat [22] = experiment: concentration in brain after dosing; conditions: 6 h; dosed: alpha-Thujone; 25 mg/kg; oral; Male; Harlan Sprague Dawley
Rat [23] = experiment: concentration in brain after dosing; conditions: 0.5 h; dosed: alpha-Thujone; 50 mg/kg; oral; Male; Harlan Sprague Dawley
Rat [24] = experiment: concentration in brain after dosing; conditions: 0.5 h; dosed: alpha-Thujone; 25 mg/kg; oral; Male; Harlan Sprague Dawley
Rat [25] = experiment: concentration in brain after dosing; conditions: 1.5 h; dosed: alpha-Thujone; 50 mg/kg; oral; Female; Harlan Sprague Dawley
Rat [26] = experiment: concentration in plasma after dosing; conditions: 0.5 h; dosed: alpha-Thujone; 25 mg/kg; oral; Male; Harlan Sprague Dawley
Rat [27] = experiment: concentration in plasma after dosing; conditions: 6 h; dosed: alpha-Thujone; 25 mg/kg; oral; Male; Harlan Sprague Dawley
Rat [28] = experiment: concentration in plasma after dosing; conditions: 10 min; dosed: alpha-Thujone; 25 mg/kg; oral; Male; Harlan Sprague Dawley
human = conditions: dosed: trichloroethylene, 100 ppm, inhalation, duration: 4 hr, person
How it was run: as §1

O=C(O)COc1ccc(Cl)cc1Cl [2,4-Dichlorophenoxyacetic acid]
concentration in plasma [µg/mL]
Conditions | Hamster | Rat [1]
0.25 h | 36.9 | 8.07
0.5 h | 6.32 | 14.5
1 h | 0.939 | –
2 h | – | 4.09
2.5 h | 0.351 | –
2.5 min | 113 | 7.17
3 h | – | 3.18
4 h | – | 3.72
5 h | – | 4.48
6 h | – | 1.89
10 min | – | 14.7
20 min | 26.6 | –

O=C(c1ccccc1)c1ccc(O)cc1O [2,4-Dihydroxybenzophenone]
Conditions | concentration in plasma [µg/mL]
Mouse [4] | 3.89
Mouse [7] | 0.0327
Mouse [8] | 0.856
Rat [2] | 0.713

Conditions | concentration in plasma [µg/mL]
Rat [3], 0.5 h | 0.255
Rat [3], 5 h | 0.0466
Rat [5], 3 h | 0.0718
Rat [5], 10 min | 0.0409
Rat [6], 10 h | 0.203
Rat [6], 10 min | 0.0551

C=CCc1ccc(OC)c(OC)c1 [Methyleugenol]
Conditions | concentration in plasma [µg/mL]
Rat [9], 0.25 h | 8.18
Rat [9], 1.5 h | 0.878
Rat [10], 4 h | 0.00995
Rat [10], 5 min | 0.173
Rat [11], 3 h | 0.158
Rat [11], 5 min | 28.9

O=S(=O)([O-])C(F)(F)C(F)(F)C(F)(F)C(F)(F)C(F)(F)C(F)(F)F.[K+] [Perfluorohexane-1-sulphonic acid – potassium salt]
Conditions | concentration in brain [ng/g] | concentration in kidney [ng/g] | concentration in liver [ng/g]
Rat [12] | – | – | 15500
Rat [13] | 743 | – | –
Rat [14] | – | 1650 | –
Rat [15] | – | 16700 | –

CCC1(c2ccccc2)C(=O)NCNC1=O [Primidone]
Conditions | concentration in plasma [µg/mL]
Rat [16] | 17.8
Rat [17] | 22.9
Rat [18] | 58.4

c1ccncc1 [Pyridine]
Conditions | concentration in plasma
Rat [19] | 18400 ng/mL
Rat [20] | 4.95 µg/mL
Rat [21] | 5.48 µg/mL

CC(C)[C@]12CC(=O)[C@H](C)[C@H]1C2 [alpha-Thujone]
Conditions | concentration in brain [ng/g] | concentration in plasma [ng/mL]
Rat [22] | 28.2 | –
Rat [23] | 5490 | –
Rat [24] | 359 | –
Rat [25] | 1020 | –
Rat [26] | – | 324
Rat [27] | – | 83.5
Rat [28] | – | 248

OCC(Cl)(Cl)Cl [trichloroethanol]
human
Conditions | amount in urine after dosing [mg]
1 h | 13
2 h | 11
4 h | 21.5
8 h | 36.3
12 h | 31.4
16 h | 26.7
24 h | 33.6
36 h | 39.7
48 h | 22.6
60 h | 17
72 h | 11.5
84 h | 6.52
96 h | 3.88
108 h | 6
120 h | 3.14
132 h | 2.17
144 h | 1.65
156 h | 0.88
168 h | 1.08
180 h | 1.17
